Measured values reported in ChEMBL document CHEMBL1125314, “Synthesis and evaluation of 2-pyridinone derivatives as HIV-1 specific reverse transcriptase inhibitors. 1. Phthalimidoalkyl and -alkylamino analogues” (J Med Chem, 1992).

Experiments:
[1] = molecular target: Human immunodeficiency virus type 1 reverse transcriptase (Human immunodeficiency virus 1, UniProt Q72547); assay: Inhibition of HIV-1 reverse transcriptase.
[2] = The compound was tested for hydrolysis rate at pH 7; type: ADME; details: buffer
Outline: (§1)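 Aqueous hydrolysis of the (aminomethyl)phthalimides followed at pH 7, 8.2 (the pH used for the RT enzyme measurements) and 9.0. Results are expressed as the observed rate constant k_obs in units of 10⁻³ min⁻¹.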

[3] = The compound was tested for hydrolysis rate at pH 9; type: ADME; details: buffer; outline: as §1
[4] = The compound was tested for hydrolysis rate at pH 8.2; type: ADME; details: buffer; outline: as §1

Row | SMILES | IC50 [1] [µM] | k obs [2] [min⁻¹] | k obs [3] [min⁻¹] | k obs [4] [min⁻¹]
1 | CCc1cc(CCCN2C(=O)c3ccccc3C2=O)c(O)nc1C | 210 |  |  | 
2 | CCCc1cc(NCN2C(=O)c3ccccc3C2=O)c(=O)[nH]c1C | 0.058 |  |  | 
3 | CCc1cc(NCCCN2C(=O)c3ccccc3C2=O)c(=O)[nH]c1C | 190 |  |  | 
4 | Cc1cc(NCN2C(=O)c3ccccc3C2=O)c(O)nc1C | 0.218 |  |  | 
5 | CCc1cc(C(=O)CN2C(=O)c3ccccc3C2=O)c(=O)[nH]c1C | > 300 |  |  | 
6 | CCc1cc(NCN2C(=O)c3ccccc3C2=O)c(O)nc1C |  | 0.00624 | 0.0243 | 0.0101
7 | CCc1cc(/C=C/N2C(=O)c3ccccc3C2=O)c(=O)[nH]c1C | 54 |  |  | 
8 | CCC1=C(C)NC(OC)C(CCCN2C(=O)c3ccccc3C2=O)=C1 (stereo not given) | > 300 |  |  | 
9 | O=C1c2ccccc2C(=O)N1CNc1cc2c(nc1O)CCCC2 | 3.7 | 0.00777 | 0.03678 | 0.013
10 | CCc1nc(O)c(NCN2C(=O)c3ccccc3C2=O)cc1C | 0.887 | 0.00722 | 0.03627 | 0.01001
11 | CCc1cc(CN2C(=O)c3ccccc3C2=O)c(=O)[nH]c1C | 26.5 |  |  | 
12 | CCC1=C(C)NC(OC)C(CN2C(=O)c3ccccc3C2=O)=C1 (stereo not given) | 16 |  |  | 
13 | CCC1=C(C)NC(OC)C(C(=O)CN2C(=O)c3ccccc3C2=O)=C1 (stereo not given) | > 300 |  |  | 
14 | Cc1ccc(NCN2C(=O)c3ccccc3C2=O)c(=O)[nH]1 | 8.1 | 0.00424 | 0.027 | 0.0073
15 | CCCCc1cc(NCN2C(=O)c3ccccc3C2=O)c(O)nc1C | 0.128 |  |  | 
16 | CCC1=C(C)NC(OC)C(CCN2C(=O)c3ccccc3C2=O)=C1 (stereo not given) | 6.2 |  |  | 
17 | O=C1c2ccccc2C(=O)N1CNc1cccnc1O | 1.66 | 0.00085 | 0.02417 | 0.0039
18 | CCc1cc(C(O)CN2C(=O)c3ccccc3C2=O)c(O)nc1C (stereo not given) | > 300 |  |  | 
19 | CCc1cc(NCCN2C(=O)c3ccccc3C2=O)c(=O)[nH]c1C | 45 |  |  | 
20 | O=C1c2ccccc2C(=O)N1CCc1cccnc1O | > 300 |  |  | 
21 | CCC1=C(C)NC(OC)C(C(O)CN2C(=O)c3ccccc3C2=O)=C1 (stereo not given) | > 300 |  |  | 
